Source: PubChem
This is a sample that favours compounds with a hit; in the whole collection about 4.9% have one here.
STAT1 activator: STAT1 signaling activators, primary screen, cell-based, HTS, luciferase reporter; NIH 3T3 STAT1-luciferase reporter, IFN-gamma, luminescence; 100% = IFN-gamma alone, no compound; activation (% of control), % at 5.5 µM; 2.6% of 200,000 active; AID 932, 2007;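 active means activation above the screen-wide mean activation plus 3 SD, cut at about 130% in these data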;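 further: raw ratio to IFN-gamma control signal so 100% means no change and 0% no light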
STAT3 activator: IL-6 driven STAT3 reporter potentiators, primary screen, U3A cells, luciferase, luminescence, MLSCN library; IL-6 STAT3-luciferase reporter; 100% = signal with IL-6 EC80 alone; activation (% of control), % at 5.6 µM; 0.91% of 190,000 active;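 active means activation above the screen-wide mean of compound activation plus 3 SD, cut at about 130% in these data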;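 further: 0% = background luminescence of wells with medium and substrate only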
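Test system: Human STAT1-deficient U3A cells with stable STAT3-luciferase reporter | Also added: Interleukin-6, 33 ng/mL | Timing: Compound pre-incubation 1 h before IL-6, then 6 h stimulation at 37 °C | Technique: Luciferase reporter luminescence | Read-out: Percent of IL-6-only median luminescence | Benchmarks: IL-6-only wells as 100% reference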
APP 5'UTR act: activators of APP 5'UTR luciferase reporter, primary screen, SH-SY5Y cells; SH-SY5Y APP 5'UTR luciferase reporter, luminescence; zero percent = DMSO vehicle wells; activation, % at 2 µM; 1% of 190,000 active; AID 1276, 2008;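 active means activation above a set limit, based on mean plus 3 SD of controls, cut at about 140% in these data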
NF-kB neuron act: activators of NF-kB expression in neurons, primary screen, cell-based, HTS; human neuronal cells, NF-kB reporter expression; active compounds read high; fold change at 12.5 µM; 1.6% of 190,000 active; AID 1239, 2008; in the data active means fold change above about 3.3
STAT3 blocker: IL-6 driven STAT3 reporter inhibitors, primary screen, U3A cells, luciferase, luminescence, MLSCN library; 0.89% of 190,000 active; inhibition, % at 5.5 µM; IL-6 STAT3-luciferase reporter; host cell line lacks STAT1;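 active means inhibition above the mean inhibition across all screened compounds plus 3 SD, cut at about 44% in these data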;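 further: 0% = DMSO only wells and 100% = 100 µM nifuroxazide control wells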
STAT1 blocker: STAT1 signaling inhibitors, primary screen, cell-based, HTS, luciferase reporter; NIH 3T3 STAT1-luciferase reporter, IFN-gamma, luminescence; inhibition, % at 5.5 µM; 0.35% of 200,000 active;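 active means inhibition above a set limit, the mean inhibition across all tested compounds plus 3 SD, cut at about 34% in these data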;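 further: 0% = IFN-gamma with DMSO and 100% = IFN-gamma with 300 µM nifuroxazide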
Numbers without * were called inactive; . = not tested or not shown.

SMILES | STAT1 activator | STAT3 activator | APP 5'UTR act | NF-kB neuron act | STAT3 blocker | STAT1 blocker
COc1cccc(/C=N\NC(=O)Cn2nnc3ccccc32)c1O | 105 | 108 | 0 | 3.3* | -8 | -8
FC(F)(F)c1cnc(NNC(=S)Nc2ccc(Cl)cc2)c(Cl)c1 | 95 | 88 | 2 | 0.32 | 17 | 6
CCOC(=O)c1c(NC(=O)CSC(=S)N2CCOCC2)sc(C)c1C | 100 | 98 | -13 | 1.2 | 5 | 1
Cc1ccc(Nc2nnc(SCC(=O)NC3CCCc4ccccc43)s2)cc1 (configuration not stated) | 104 | 108 | 8 | 0.98 | -14 | -5
Cc1ccccc1-c1noc(-c2cccs2)n1 | 143* | 106 | 50 | 2.3 | -8 | -50
Cc1cc(C)c2nc(N3CCC(C(=O)NCCCN4CC(C)CC(C)C4)CC3)sc2c1 (configuration not stated) | 118 | 108 | -20 | 1 | -7 | -21
O=C(COc1ccc(-c2ccccc2)cc1)NNC(=O)NC1CCCCC1 | 107 | 108 | 23 | 1.3 | -2 | -9
Cc1ccc(NC(=S)c2nc3ccccc3s2)cc1 | 134* | 95 | 168* | 1.1 | 7 | -37
Cc1ccc(C(=O)Nc2ncc(Cc3ccc(F)cc3)s2)o1 | 126 | 93 | 134 | 7.9* | 13 | -29
N/C(=N\OC(=O)c1ccc([N+](=O)[O-])cc1)c1cccnc1 | 121 | 89 | 25 | 1.7 | 15 | -24
Cc1cccc(Nc2nnc(SCC(=O)Nc3ccccc3[N+](=O)[O-])s2)c1C | 106 | 119 | 7 | 1.1 | -20 | -7
CC(=O)Nc1ccc(/C=C/c2ccc3c([N+](=O)[O-])cccc3n2)cc1 | 136* | 96 | 65 | 1.1 | 7 | -42
O=C(c1ccco1)N1CCN(Cc2cccc([N+](=O)[O-])c2)CC1 | 94 | 97 | -10 | 1 | 5 | 6
O=C(NS(=O)(=O)Oc1cccc(Cl)c1Cl)OC[C@@H]1CCCN2CCCCC12 (some centres not stated) | 103 | 103 | 8 | 1.5 | 0 | -3
CCOC(=O)c1c(-n2cccc2)sc2c1CCCC2=O | 114 | 105 | 14 | 0.94 | -5 | -16
O=C(/C=C/c1c(F)cccc1Cl)Nc1nc2ccccc2[nH]1 | 130* | 101 | 115 | 1.4 | 1 | -34
CN(C(=O)c1cc2sccc2n1C)C1CCCCC1 | 142* | 101 | 81 | 2.7 | 3 | -46
CC(=O)c1ccc(N2Cc3ccccc3C2=NC(=O)c2cccs2)cc1 | 135* | 65 | 86 | 3 | 43 | -39
COc1cc(C2Nc3ccccc3C(=O)N2c2ccccc2OC)ccc1O (configuration not stated) | 105 | 99 | 20 | 0.97 | 4 | -5
O=C(CNC(=O)c1ccccc1Cl)OCC(=O)N1CCc2ccccc21 | 134* | 116 | 9 | 2.7 | -17 | -37
Cc1ccccc1OCc1nc2c3cnn(C)c3ncn2n1 | 141* | 106 | -15 | 2.5 | -5 | -44
Cc1ccc(CNC(=O)CSCc2cccc(F)c2)cc1 | 119 | 109 | 3 | 1.2 | 3 | -21
COCC(=O)Nc1nnc(-c2ccc(C(C)(C)C)cc2)s1 | 136* | 91 | 142* | 8.4* | 15 | -39
CCOC(=O)c1c(C)c(C(=O)Nc2cc(F)ccc2F)c(C)n1C | 103 | 103 | 5 | 4.3* | 0 | -3
c1cnc2nc(-c3ccc4c(c3)OCO4)cn2c1 | 136* | 95 | 62 | 2.2 | 11 | -42
Cc1c(/C=C/C(=O)c2ccccc2)cnn1C | 107 | 113 | 81 | 2.6 | -11 | -8
CN(C)c1ccc(N=Cc2nc(-c3ccccc3)oc2O)cc1 | 110 | 88 | 26 | 1.7 | 18 | -11
O=C(NNc1cccc(Cl)n1)Nc1cccc(Cl)c1 | 97 | 97 | -2 | 1.1 | 1 | 3
Cc1ccc(C(=O)Nc2nnc(C3CCCCC3)s2)o1 | 115 | 89 | 113 | 3.8* | 13 | -16
C=CCC(CC=C)(NC(=O)c1cccc(C)c1)c1ccccc1 | 97 | 102 | 4 | 1.2 | -3 | 3
